Assay results from ChEMBL document CHEMBL2346497, “Synthesis of novel cognition enhancers with pyrazolo[5,1-c][1,2,4]benzotriazine core acting at γ-aminobutyric acid type A (GABA(A)) receptor” (Bioorg Med Chem, 2013).
The source made the active and inactive calls. The calls are words filed in the database; no cut-off is given here.

Assays:
[1] = tested on: Rattus norvegicus; assay: Procognitive effect in Harlan Wistar rat assessed as exploring time of familiar rat during social investigatory behaviour at 10 mg/kg, po administered 30 mins prior to testing measured for 5 mins by social learning test (reference value: 27.6 secs); format: functional
[2] = tested on: Mus musculus; assay: Anxiolytic activity in CD1 albino mouse assessed as increase in time spent in illuminated side at 3 to 10 mg/kg, po administered 30 mins prior to testing measured for 5 mins by light-dark box test; format: functional, organism-based
Procedure, shortened: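 Light/dark box: two equal acrylic compartments, one lit by a 60 W lamp, joined by a floor-level opening. Male CD-1 mice were dosed po in 1% CMC 30 min before the test, then placed in the centre of the lit side facing away from the dark side. Over 5 min, transfers and time in the light side were recorded, n = 8 mice per group.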

[3] = tested on: Mus musculus; assay: Antiamnesic activity in CD1 albino mouse assessed as reversal of scopolamine-induced amnesia at 1 mg/kg, po administered 30 mins prior to scopolamine challenge measured after 24 hrs by passive avoidance test; format: functional, organism-based; set-up: dose 1 mg/kg
Procedure, shortened: (§1)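 Step-through passive avoidance in male CD-1 mice (22–24 g). Test drugs were given po, suspended in 1% carboxymethylcellulose at 10 ml/kg, 30 min before the training session. For the antiamnesic arm, scopolamine 1.5 mg/kg was injected immediately after punishment. Retention latency was compared with CMC-treated controls, n = 10–12 mice per group.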

[4] = tested on: Rattus norvegicus; assay: Procognitive effect in Harlan Wistar rat assessed as exploring time of familiar rat during social investigatory behaviour at 1 mg/kg, po administered 30 mins prior to testing measured for 5 mins by social learning test (reference value: 27.6 secs); format: functional
[5] = tested on: Mus musculus; assay: Cognitive enhancing effect in CD1 albino mouse assessed as increase in retention latency at 1 to 10 mg/kg, po administered 30 mins prior to testing measured after 24 hrs by passive avoidance test relative to control; format: functional, organism-based; procedure, shortened: as §1
[6] = target: GABA A receptor alpha-2/beta-2/gamma-2 (Homo sapiens) (UniProt P47870+P18507+P47869); assay: Displacement of [3H]Ro15-1788 from recombinant GABA-A alpha2beta2gamma2 receptor benzodiazepine binding site (unknown origin) at 10 uM after 1 hr relative to control; format: protein-complex assay
Procedure, shortened: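 Membranes came from clonal mammalian cell lines expressing α1β2γ2, α2β2γ2 or α5β3γ2 receptors, grown in MEM/EBSS with 10% FCS at 37 °C. Membranes were resuspended in 10 mM potassium phosphate, pH 7.4, with 100 mM KCl. Assays used 1–2 nM [3H]Ro15-1788 and test compound from 10^-9 to 10^-5 M, at least six concentrations. Diazepam at 10^-5 M defined nonspecific binding. Incubation ran 1 h at 4 °C. Single-point % inhibition was measured at 10 µM, and Ki by curve fitting; n = 5, in duplicate.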

[7] = tested on: Mus musculus; assay: Anticonvulsant activity in CD1 albino mouse assessed as protection against pentylenetetrazole-induced convulsions at 10 mg/kg, po administered 30 mins prior to pentylenetetrazole challenge measured over 30 mins (reference value: 7.1%); format: functional

inhibition [6]: 5%
Structure (SMILES): Cc1cnn2c1n[n+]([O-])c1ccc(OCc3ccncc3)cc12
Time [1]: 41.4 s | Activity [2]: inactive | Activity [3]: Active | Time [4]: 33.2 s | Activity [5]: Active | Activity [7]: 0%
